Here are results for 15 compounds from paper PMC10962891 (Hepatology Communications, 2024).

Data set [1] addresses T1, human TGR5 (Homo sapiens, UniProt Q8TDU6).
T1 sequence (Q8TDU6 1-330): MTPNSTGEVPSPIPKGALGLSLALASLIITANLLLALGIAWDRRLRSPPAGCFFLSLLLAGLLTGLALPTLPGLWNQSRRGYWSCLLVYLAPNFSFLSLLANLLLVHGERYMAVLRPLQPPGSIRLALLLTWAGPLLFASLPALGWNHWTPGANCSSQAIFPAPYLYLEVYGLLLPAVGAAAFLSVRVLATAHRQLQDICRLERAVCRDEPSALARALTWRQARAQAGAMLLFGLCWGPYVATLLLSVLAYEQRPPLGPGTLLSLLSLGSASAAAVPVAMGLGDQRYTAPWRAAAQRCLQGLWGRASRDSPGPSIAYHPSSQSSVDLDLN
The experiment in a line: cell-based.

A further data set concerns the target T2, human FXRα2 (Homo sapiens, UniProt Q96RI1).
T2 sequence (Q96RI1 1-472 isoform Q96RI1-2): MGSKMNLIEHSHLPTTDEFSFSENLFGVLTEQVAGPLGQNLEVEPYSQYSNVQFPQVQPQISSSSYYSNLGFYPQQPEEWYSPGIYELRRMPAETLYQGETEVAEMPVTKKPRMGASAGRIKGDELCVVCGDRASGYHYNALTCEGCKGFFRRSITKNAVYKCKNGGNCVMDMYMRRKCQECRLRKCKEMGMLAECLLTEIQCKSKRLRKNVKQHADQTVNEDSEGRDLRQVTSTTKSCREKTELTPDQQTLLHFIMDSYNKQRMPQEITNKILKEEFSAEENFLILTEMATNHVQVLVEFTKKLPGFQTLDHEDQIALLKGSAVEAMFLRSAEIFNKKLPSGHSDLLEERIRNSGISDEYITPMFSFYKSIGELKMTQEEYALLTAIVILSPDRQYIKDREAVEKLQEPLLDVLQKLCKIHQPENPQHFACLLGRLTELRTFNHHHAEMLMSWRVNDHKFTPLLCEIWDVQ
T2 sequence (P19793 1-462 partner): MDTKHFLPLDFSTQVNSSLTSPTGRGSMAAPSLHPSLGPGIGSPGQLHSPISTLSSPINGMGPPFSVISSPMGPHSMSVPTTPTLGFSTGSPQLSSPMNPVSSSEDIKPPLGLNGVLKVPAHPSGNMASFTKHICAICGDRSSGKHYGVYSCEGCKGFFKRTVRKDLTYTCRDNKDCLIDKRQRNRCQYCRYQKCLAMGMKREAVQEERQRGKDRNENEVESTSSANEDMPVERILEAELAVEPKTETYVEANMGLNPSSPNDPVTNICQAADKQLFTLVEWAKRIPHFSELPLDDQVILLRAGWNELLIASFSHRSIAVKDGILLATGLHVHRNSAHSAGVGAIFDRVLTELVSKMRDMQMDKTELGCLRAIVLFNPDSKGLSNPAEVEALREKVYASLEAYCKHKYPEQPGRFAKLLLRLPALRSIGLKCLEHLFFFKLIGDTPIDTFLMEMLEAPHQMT
The experiment in a line: FXR luciferase reporter assay in 293T cells transfected with FXRα2. The data set is classed as cell-based. To be noted: for EC50: read-out: EC50 for FXR (cell-based reporter assay, composite EC50), second column entry, 293T cells expressing FXRα2, RXRα, ASBT, repeated thrice for L-TyrCDCA only. In short, it runs like this: (§1)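 293T cells (70–80% confluent) were co-transfected by lipofection with FXRα2 or FXRα4 (10 ng), RXRα (2 ng), an Shp-element firefly reporter (5 ng), Renilla pRL-TK (2 ng), ASBT or NTCP (0 or 1 ng) and GFP filler to 100 ng. After 24 h, cells received 0.1% DMSO, a 10 µM positive control, or test compounds in serum-free medium for 24 h. Firefly:Renilla ratios were set relative to DMSO; quadruplicates, 3 independent runs.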
In general terms: A reporter such as luciferase makes a cellular process visible.

The target in the next data set is T3, human FXRα4 (Homo sapiens, UniProt Q96RI1).
T3 sequence (Q96RI1 1-482 isoform Q96RI1-4): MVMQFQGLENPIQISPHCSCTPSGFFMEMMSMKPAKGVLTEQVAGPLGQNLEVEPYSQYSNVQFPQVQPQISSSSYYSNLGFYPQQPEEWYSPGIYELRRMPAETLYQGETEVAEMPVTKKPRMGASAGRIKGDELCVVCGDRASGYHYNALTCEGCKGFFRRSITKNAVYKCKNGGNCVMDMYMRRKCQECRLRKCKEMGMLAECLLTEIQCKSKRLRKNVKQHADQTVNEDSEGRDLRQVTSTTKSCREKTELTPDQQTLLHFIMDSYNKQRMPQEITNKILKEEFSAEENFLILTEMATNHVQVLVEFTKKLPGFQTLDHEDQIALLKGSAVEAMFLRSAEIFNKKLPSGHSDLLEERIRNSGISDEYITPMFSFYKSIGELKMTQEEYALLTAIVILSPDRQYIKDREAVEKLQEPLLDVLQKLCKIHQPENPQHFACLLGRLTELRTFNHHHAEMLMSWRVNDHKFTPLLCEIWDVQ
T3 sequence (P19793 1-462 partner): T2 sequence (P19793 1-462 partner)
The experiment in a line: FXR luciferase reporter assay in 293T cells transfected with FXRα4. The data set is classed as cell-based. To be noted: 10 µM, cells overexpressing FXRα4, independent of bile salt importer. In short, it runs like this: as §1

A further data set relates to RAW264.7 cells. The experiment in a line: LPS-induced cytokine release. The format is cell-based, murine. To be noted: then 3 ng/mL LPS 23 h; for effect on LPS-enhanced medium levels of TNFα and IL-6: 100 µM pretreatment 1 h. In short, it runs like this: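 RAW264.7 cells at 70–80% confluency were pretreated 1 h in serum-free medium with 0.1% DMSO, a 50 µM positive control, or test compounds. LPS (E. coli O128:B12, 3 ng/mL) was then added for 23 h. Cleared supernatants (300 g, 10 min) were assayed for IL-6 and TNFα by ELISA, normalized to cellular protein. Quadruplicates; three repeats.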

The conditions of data set [2]: mice, considerable dose; cited from earlier work.
The next data set has as its system microbial composition. The conditions noted are these: initial tests; cited from earlier work.
The subject of data set [3] is C. difficile. To be noted: cited from earlier work.
The test system of data set [4] is C. difficile. To be noted: cited from earlier work. The source holds these as a separate data set.
For data set [5], the target named is T1, human TGR5. The format is cell-based. The conditions noted are these: 10 µM positive control, 293T cells -/+ TGR5 overexpression.

The structures appear in SMILES notation. Entries after “also recorded” stand apart in the source; their conditions may differ.

Broadly, the EC50 is the concentration that produces a half-maximal response. In turn, `C[C@H](CCC(=O)NCC(=O)O)[C@H]1CC[C@H]2[C@@H]3[C@H](O)C[C@@H]4C[C@H](O)CC[C@]4(C)[C@H]3C[C@H](O)[C@]12C` [GCA, glycocholic acid] displayed an EC50 on human TGR5 [1] of 342 ± 26.7 µM. In the case of `C[C@H](CCC(=O)N[C@H](Cc1ccc(O)cc1)C(=O)O)[C@H]1CC[C@H]2[C@@H]3[C@H](O)C[C@@H]4C[C@H](O)CC[C@]4(C)[C@H]3CC[C@]12C` [D-TyrCDCA, D-Tyrosochenodeoxycholic acid], the EC50 on human FXRα2 worked out at 6.8 µM. On to `C[C@H](CCC(=O)N[C@@H](Cc1ccc(O)cc1)C(=O)O)[C@H]1CC[C@H]2[C@@H]3[C@H](O)C[C@@H]4C[C@H](O)CC[C@]4(C)[C@H]3C[C@H](O)[C@]12C` [L-TyrCA, L-Tyrosocholic acid], for which the EC50 at human FXRα2 came to 46.3 µM. For the same compound, the “affinity for FXRα2 relative to D/L-TyrCDCA (fold lower)” value at human FXRα2 (reporter cells expressing uptake transporter) came out at 6 fold. In turn, `C[C@H](CCC(=O)NCCS(=O)(=O)O)[C@H]1CC[C@H]2[C@@H]3[C@H](O)C[C@@H]4C[C@H](O)CC[C@]4(C)[C@H]3C[C@H](O)[C@]12C` [TCA, Taurocholic acid] had an EC50 on human TGR5 [1] of 277 ± 16.6 µM.

Take `CC[C@H]1[C@@H](O)[C@@H]2[C@H](CC[C@]3(C)[C@@H]([C@H](C)CCC(=O)O)CC[C@@H]23)[C@@]2(C)CC[C@@H](O)C[C@@H]12` [OCA, obeticholic acid, reference compound]: at human FXRα2 (10 µM, FXRα2/RXRα, no transporter), the “FXR reporter activation in mock-transfected cells (-OSTαβ)” value is “able to activate FXR”. The FXR reporter activation entry is “strongly activated” on human FXRα2 (10 µM, cells overexpressing FXRα2, independent of bile salt importer) and “strongly activated” at human FXRα4. Consider `C[C@H](CCC(=O)NCCS(=O)(=O)O)[C@H]1CC[C@H]2[C@@H]3CC[C@@H]4C[C@H](O)CC[C@]4(C)[C@H]3CC[C@]12C` [TLCA, taurolithocholic acid, reference compound], for which, in the data set on RAW264.7 cells (50 µM pretreatment 1 h), the “change of LPS-induced IL-6 level” value is -4.6 fold and the “change of LPS-induced TNFα level” value is recorded as -3.6 fold.

As for `C[C@H](CCC(=O)N[C@@H](Cc1ccccc1)C(=O)O)[C@H]1CC[C@H]2[C@@H]3[C@H](O)C[C@@H]4C[C@H](O)CC[C@]4(C)[C@H]3CC[C@]12C` [PheCDCA, phenylalanochenodeoxycholic acid], the “effect on LPS-enhanced medium levels of TNFα and IL-6” value with RAW264.7 cells was “counteracted”. Turning to `CC(C)C[C@H](NC(=O)CC[C@@H](C)[C@H]1CC[C@H]2[C@@H]3[C@H](O)C[C@@H]4C[C@H](O)CC[C@]4(C)[C@H]3C[C@H](O)[C@]12C)C(=O)O` [LeuCA, leucocholic acid], the “detection in portal blood or bile after repeated oral gavage” value in data set [2] is given as “failure to detect; also recorded: did not lead to detection”. Besides, the “effect on microbial composition in vitro” value in the data set with microbial composition is reported as “did not affect”.

Take `C[C@H](CCC(=O)N[C@@H](Cc1ccc(O)cc1)C(=O)O)[C@H]1CC[C@H]2[C@@H]3[C@H](O)C[C@@H]4C[C@H](O)CC[C@]4(C)[C@H]3C[C@H](O)[C@]12C` [TyrCA, tyrosocholic acid]: in data set [2], the “detection in portal blood or bile after repeated oral gavage” value is on record as “failure to detect; also recorded: did not lead to detection”. The “spore germination of C. difficile” value with C. difficile [3] is on record as “inhibit”. For the same compound, the “growth of C. difficile” value with C. difficile [4] is “not inhibited”. For the same compound, in the data set with microbial composition, the “effect on microbial composition in vitro” value is on record as “did not affect”. Take `C[C@H](CCC(=O)N[C@@H](Cc1ccccc1)C(=O)O)[C@H]1CC[C@H]2[C@@H]3[C@H](O)C[C@@H]4C[C@H](O)CC[C@]4(C)[C@H]3C[C@H](O)[C@]12C` [PheCA, phenylalanocholic acid]: in the data set on RAW264.7 cells, the “effect on LPS-enhanced medium levels of TNFα and IL-6” value is given as “counteracted”. Also, in the data set on C. difficile [3], the “spore germination of C. difficile” value was “inhibit”. The “growth of C. difficile” value in the data set with C. difficile [4] was “not inhibited”. Moreover, the “effect on microbial composition in vitro” value with microbial composition is recorded as “did not affect”.

Consider `CC(CCC(=O)NCC(=O)O)C1CCC2C3C(O)CC4CC(O)CCC4(C)C3CCC12C` (centres unmarked) [GCDCA, glycochenodeoxycholic acid], for which a half-maximal response on human TGR5 [1] (EC50) required 29.4 ± 0.9 µM. Consider `C[C@H](CCC(=O)N[C@@H](Cc1ccccc1)C(=O)O)[C@H]1CC[C@H]2[C@@H]3[C@@H](O)[C@@H](O)[C@@H]4C[C@H](O)CC[C@]4(C)[C@H]3CC[C@]12C` [Pheβ muricholic acid], for which, in the data set on C. difficile [3], the “spore germination of C. difficile” value is listed as “inhibit”. With `C[C@H](CCC(=O)N[C@@H](Cc1ccc(O)cc1)C(=O)O)[C@H]1CC[C@H]2[C@@H]3[C@H](O)C[C@@H]4C[C@H](O)CC[C@]4(C)[C@H]3CC[C@]12C` [L-TyrCDCA, L-Tyrosochenodeoxycholic acid], the EC50 on human FXRα2 came to 7.8 µM. On the same count and under the same terms, the figure for `C[C@H](CCC(=O)N[C@H](Cc1ccc(O)cc1)C(=O)O)[C@H]1CC[C@H]2[C@@H]3[C@H](O)C[C@@H]4C[C@H](O)CC[C@]4(C)[C@H]3C[C@H](O)[C@]12C` [D-TyrCA, D-Tyrosocholic acid] is 9.9 µM. Regarding `C=C[C@@]1(C)CC(=O)[C@]2(O)[C@@]3(C)[C@@H](O)CCC(C)(C)[C@@H]3[C@H](O)[C@H](OC(C)=O)[C@@]2(C)O1` [forskolin, Forskolin A], the “activation of cAMP-driven reporter” value on human TGR5 [5] was “activated the reporter independent of TGR5 overexpression”.
